Screening data from PubChem.
Sampled rows, rich in hits. Any-hit rate of the full collection: about 3.6%.
CSC inhib – blocks cancer stem cells. cancer stem cell-like cells viability, luminescence. inhibition, % at 7.5 µM. hit rate 1.1% among 300,000; in the data active = inhibition above about 75%; tested in HMLE shEcad cells
Beta apoptosis – beta cell apoptosis inhibition; INS-1E cytokine-induced death, ATP luminescence, 48 h; percent of positive-control rescue, neutral wells zero; protection from apoptosis, % (concentration not given with the values); hit rate 0.8% among 300,000;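 active = Every replicate reaches about 75%, or at least half do and their mean reaches it too, limit read from the data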;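 also: higher means more ATP so stronger rescue from cytokine killing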
T cruzi repl – T. cruzi replication inhibition. T. cruzi beta-gal in NIH3T3, luminescence, 90 h. inhibition, % (test concentration not listed). hit rate 1.4% among 300,000;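 active = mean inhibition across valid replicates above about 55%, limit read from the data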;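 also: signal also drops with host cell toxicity which is not excluded here; higher percent means less beta-gal luminescence so fewer parasites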
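Assay system: NIH/3T3 fibroblasts plus reporter T. cruzi. Amount: NIH/3T3 cells, 5,000 per well. Buffer or medium: DMEM, 2% fetal bovine serum. Doses: compound pinned at 50 nL/well, DMSO. Schedule: ≥90 h infection period, 3 h prior cell attachment. Signal: luminescent β-galactosidase signal after 60 min lysis. Read-out: parasite load inhibition, %.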
SKKanGAS inh – inhibitors of SKKanGAS S. pyogenes growth in kanamycin (SK-promoter or general growth effect); AID 1662; BacTiter-Glo, 6 h; inhibition, % at 7.5 µM; hit rate 1.3% among 300,000;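 active = mean replicate score, as percent of positive control median, at least 50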;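 also: strain carries kanamycin resistance gene driven by streptokinase promoter and grows in 40 µg/ml kanamycin; loss of luminescence reflects streptokinase promoter inhibition or plain growth inhibition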
HIF activator – HIF pathway transcriptional activation; AID 1910; activation, % at 7.5 µM (by protocol); hit rate 0.32% among 300,000; U2OS HRE-luciferase reporter, luminescence; normalized: DMSO 0%, desferrioxamine 100%;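 active = mean activation of at least 10% of the iron chelator positive control signal, with at least half of replicates also reaching 10%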
PfHsp90 set2 – reduces growth (ATP signal) of yeast expressing P. falciparum Hsp90; S. cerevisiae expressing PfHsp90, BacTiter-Glo ATP, 48 h; yeast lacking PDR1 and PDR3 efflux regulators; inhibition, % at 9.4 µM; hit rate 0.32% among 310,000;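 active = every replicate shows inhibition above about 80%, whatever the replicate mean, limit read from the data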
Hits are given with their value; – = inactive; ? = inconclusive; · = not tested or not shown.

SMILES	CSC inhib	Beta apoptosis	T cruzi repl	SKKanGAS inh	HIF activator	PfHsp90 set2
FC(F)(F)c1ccc(Oc2ccc3ccccc3c2Br)nc1	·	–	–	63	–	–
Cc1cccc(NC(=O)CN(C)C(=O)/C=C/c2ccccc2)c1C	·	·	·	·	·	–
O=C(CSc1nc2c(sc3ccccc32)c(=O)n1CCCN1CCCC1)NCc1ccccc1	·	·	–	–	–	·
Cc1ccsc1CN(C)CC(=O)Nc1ccccc1C(=O)NC1CC1	–	–	·	·	·	·
CC(C)(C)S(=O)N1Cc2cc(=O)n(Cc3ccccc3)c(CCO)c2[C@@H]1CCO (stereo partly drawn)	·	·	·	·	·	–
COc1ccc(C(=O)N2CCCC(Nc3ccc(F)cc3)C2)c(OC)c1 (stereo not drawn)	–	·	–	–	–	–
Cc1ccccc1SCC(=O)Nc1cc(C(F)(F)F)ccc1N1CCOCC1	–	–	65	–	–	–
CCC(=O)C1CCCN(C(=O)CCc2nnc(C3(c4ccc(Cl)cc4)CCC3)o2)C1 (stereo not drawn)	–	–	–	–	–	–
CCCCNc1c(-c2ccc(SC(C)CC)cc2)nc2cnccn12 (stereo not drawn)	107.2	–	·	·	·	107.1
CC(=O)/C(=N/Nc1cccc(Cl)c1)N1CCOCC1	–	–	–	–	–	–
Cc1nnc(C)c2c(C)n(C(c3ccccc3)c3ccccc3)c(C)c12	–	–	59.1	–	–	–
Cc1ccc(CNC(=O)NC2CCCCC2)cc1	–	–	–	–	18.0	–
O=C(Cc1cccs1)N/N=C/C=C\c1ccco1	–	–	–	–	–	–
CN(C)S(=O)(=O)c1ccc(C(=O)Nc2nnc(-c3ccc4c(c3)CCCC4)o2)cc1	–	–	–	94	–	–
COc1cccc(/C=N/NC(=O)CSc2nnc(C)n2-c2ccccc2)c1O	76.6	–	–	–	–	–
O=C(COc1ccccc1)Nc1nnc(-c2ccccc2)o1	–	·	–	–	–	–
COc1ccccc1-c1nc(-c2ccccc2)nc(N2CCN(C)CC2)c1C#N	–	–	–	–	–	–
CCOC(=O)C(=Cc1ccc(-n2ccnc2)cc1)C(=O)OCC	86	–	–	–	–	–
O=C(NCC1CCCO1)c1ccccc1NS(=O)(=O)c1ccc(Br)s1 (stereo not drawn)	·	·	·	·	·	–
COc1ccc(/C=C2\SC(=S)N(CCCC(=O)N3CCN(C)CC3)C2=O)cc1	–	–	60	–	–	–
O=C(CNC(=O)c1ccccc1O)N/N=C/c1cc(Br)ccc1OC(=O)/C=C/c1ccco1	–	89	?	–	–	·
Oc1ccc(N2CCN(c3ncnc4sc(-c5ccccc5)cc34)CC2)cc1	·	·	58	–	–	–
Cc1cccc(N2CC(C(=O)NC3CCCCCC3)CC2=O)c1C (stereo not drawn)	–	–	·	·	·	–
O=C1Nc2cc(C(=O)N3CCOCC3)ccc2S/C1=C\c1ccccc1	–	–	–	–	–	–
CCOC(=O)COc1cnc2ccccc2n1	–	–	–	–	–	–
SMILES	CSC inhib	Beta apoptosis	T cruzi repl	SKKanGAS inh	HIF activator	PfHsp90 set2
Cc1nc(NC(=O)CC(C)C)sc1-c1csc(Nc2ccc(Cl)cc2Cl)n1	80.1	–	–	–	–	–
CC1CCCN(c2ccc(C(=O)NCc3ccc4c(c3)OCO4)cc2[N+](=O)[O-])C1 (stereo not drawn)	–	–	–	–	–	–
Cc1ccc(NC(=S)N/C(=N/S(=O)(=O)c2ccccc2)c2ccccc2)cc1	–	–	–	–	10	–
COc1ccccc1/C=C/CN1CCC(n2nccc2NC(=O)CCc2ccccc2)CC1	–	78.1	–	–	–	–
O=c1cc(-c2ccccc2)nc2c(-c3ccccc3)c(C(F)(F)F)[nH]n12	90	·	–	56	–	·
COc1cccc(CNc2ccc3c(c2)CCC3)c1	–	–	60.2	–	–	–
Cc1ccc(N/N=C/c2ccncc2)cc1	79	–	–	–	–	–
O=C(CCC(=O)Nc1ccc(Cl)cc1Cl)N/N=C/c1ccc([N+](=O)[O-])o1	–	107	60	–	–	·
COc1ccc(CN2CCN(Cc3csc(C(C)=O)c3)CC2CCO)c(C)c1C (stereo not drawn)	–	–	55	–	–	–
O=C(CCC(=O)Nc1ccc(Br)cc1)N/N=C/c1ccc(O)cc1	–	–	–	–	–	–
COc1ccc(C2CC(c3ccc4ccccc4c3OC(C)=O)=NN2C(C)=O)cc1 (stereo not drawn)	–	96	–	–	–	–
Cc1ccc(NC(=O)c2ncn(CCCN[C@H](C)c3cccc4ccccc34)n2)cc1C	·	·	·	·	·	–
O=C(O)CCCNc1cc(N2CCN(C(=O)c3ccco3)CC2)c2noc3c2c1C(=O)c1ccccc1-3	–	·	–	52	–	–
Cc1cc(C)n2nc(SCC(=O)N(CCC#N)c3ccc(F)cc3)nc2n1	·	–	·	·	·	·
CCOc1ccccc1N1CCN(Cc2ccc(OC)c(OC)c2OC)CC1	–	–	–	–	–	–
CCc1ccc2c(c1)/C(=C/C(=O)c1cccs1)C(=O)N2	–	–	–	–	–	124.5
COc1ccc(N2CCN(C(=O)c3ccc(Br)cc3)CC2)c([N+](=O)[O-])c1	–	–	–	–	–	104.8
